Reference: article PMC4220649 (Blood Cancer Journal, 2014)
Where two headings read alike, the source gives them in different places.

Tested on: patients with relapsed/refractory lymphoma
Assay type: in vivo, human
Conditions: for Drug-related grade ⩾3 AE: Renal failure: includes renal failure acute; for Drug-related AE: PN NEC: peripheral neuropathy, high-level term
Method in brief: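 Open-label phase 1 in patients with relapsed/refractory lymphoma after ⩾2 prior therapies. Dosing started at one patient per level with doubling from 0.125 to 1.0 mg/m2, then followed a 3+3 schema up to 3.11 mg/m2. DLTs were assessed in cycle 1, and AEs were graded by NCI-CTCAE v3.0.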

## CC(C)C[C@H](NC(=O)CNC(=O)c1cc(Cl)ccc1Cl)B(O)O [ixazomib]
Dose 1.76 mg/m^2 (n=7)
  Drug-related AE: Paresthesia: 0 n
  Drug-related AE: Peripheral edema: 1 n
  Drug-related AE: Pyrexia: 3 n
  Drug-related AE: Thrombocytopenia: 2 n
  Drug-related AE: Vomiting: 4 n
  Drug-related grade ⩾3 AE: Any grade ⩾3 AE: 3 n
  Drug-related grade ⩾3 AE: Dehydration: 0 n
  Drug-related grade ⩾3 AE: Diarrhea: 0 n
  Drug-related grade ⩾3 AE: Lymphopenia: 0 n
  Drug-related grade ⩾3 AE: Neutropenia: 1 n
  Drug-related grade ⩾3 AE: Thrombocytopenia: 1 n
  Drug-related grade ⩾3 AE: Renal failure: 0 n
  Drug-related AE: PN NEC: 2 n
Dose 2.34 mg/m^2 (n=10)
  Drug-related AE: Abdominal pain: 2 n
  Drug-related AE: Any AE: 10 n
  Drug-related AE: Arthralgia: 1 n
  Drug-related AE: Chills: 1 n
  Drug-related AE: Constipation: 0 n
  Drug-related AE: Cough: 1 n
  Drug-related AE: Decreased appetite: 0 n
  Drug-related AE: Decreased platelet count: 0 n
  Drug-related AE: Diarrhea: 2 n
  Drug-related AE: Dysgeusia: 1 n
  Drug-related AE: Fatigue: 2 n
  Drug-related AE: Headache: 1 n
  Drug-related AE: Hypokalemia: 0 n
  Drug-related AE: Lymphopenia: 2 n
  Drug-related AE: Nausea: 1 n
  Drug-related AE: Neutropenia: 3 n
  Drug-related AE: Oral herpes: 1 n
  Drug-related AE: Pain in extremity: 2 n
  Drug-related AE: Paresthesia: 1 n
  Drug-related AE: Peripheral edema: 2 n
  Drug-related AE: Pyrexia: 2 n
  Drug-related AE: Thrombocytopenia: 2 n
  Drug-related AE: Vomiting: 1 n
  Drug-related grade ⩾3 AE: Any grade ⩾3 AE: 4 n
  Drug-related grade ⩾3 AE: Dehydration: 0 n
  Drug-related grade ⩾3 AE: Diarrhea: 0 n
  Drug-related grade ⩾3 AE: Lymphopenia: 1 n
  Drug-related grade ⩾3 AE: Neutropenia: 3 n
  Drug-related grade ⩾3 AE: Thrombocytopenia: 1 n
  Drug-related grade ⩾3 AE: Renal failure: 0 n
  Drug-related AE: PN NEC: 0 n
Dose 3.11 mg/m^2 (n=5)
  Drug-related AE: Abdominal pain: 2 n
  Drug-related AE: Any AE: 5 n
  Drug-related AE: Arthralgia: 2 n
  Drug-related AE: Chills: 1 n
  Drug-related AE: Constipation: 3 n
  Drug-related AE: Cough: 1 n
  Drug-related AE: Decreased appetite: 3 n
  Drug-related AE: Decreased platelet count: 2 n
  Drug-related AE: Diarrhea: 4 n
  Drug-related AE: Dysgeusia: 0 n
  Drug-related AE: Fatigue: 2 n
  Drug-related AE: Headache: 1 n
  Drug-related AE: Hypokalemia: 2 n
  Drug-related AE: Lymphopenia: 1 n
  Drug-related AE: Nausea: 2 n
  Drug-related AE: Neutropenia: 1 n
  Drug-related AE: Oral herpes: 1 n
  Drug-related AE: Pain in extremity: 1 n
  Drug-related AE: Paresthesia: 0 n
  Drug-related AE: Peripheral edema: 1 n
  Drug-related AE: Pyrexia: 0 n
  Drug-related AE: Thrombocytopenia: 1 n
  Drug-related AE: Vomiting: 3 n
  Drug-related grade ⩾3 AE: Any grade ⩾3 AE: 3 n
  Drug-related grade ⩾3 AE: Dehydration: 2 n
  Drug-related grade ⩾3 AE: Diarrhea: 3 n
  Drug-related grade ⩾3 AE: Lymphopenia: 1 n
  Drug-related grade ⩾3 AE: Neutropenia: 1 n
  Drug-related grade ⩾3 AE: Thrombocytopenia: 1 n
  Drug-related grade ⩾3 AE: Renal failure: 2 n
  Drug-related AE: PN NEC: 1 n
Dose 0.125–1.0 mg/m^2 (n=4)
  Drug-related AE: Abdominal pain: 0 n
  Drug-related AE: Any AE: 4 n
  Drug-related AE: Arthralgia: 0 n
  Drug-related AE: Chills: 0 n
  Drug-related AE: Constipation: 0 n
  Drug-related AE: Cough: 0 n
  Drug-related AE: Decreased appetite: 1 n
  Drug-related AE: Decreased platelet count: 0 n
  Drug-related AE: Diarrhea: 1 n
  Drug-related AE: Dysgeusia: 0 n
  Drug-related AE: Fatigue: 3 n
  Drug-related AE: Headache: 2 n
  Drug-related AE: Hypokalemia: 1 n
  Drug-related AE: Lymphopenia: 0 n
  Drug-related AE: Nausea: 1 n
  Drug-related AE: Neutropenia: 0 n
  Drug-related AE: Oral herpes: 0 n
  Drug-related AE: Pain in extremity: 0 n
  Drug-related AE: Paresthesia: 1 n
  Drug-related AE: Peripheral edema: 0 n
  Drug-related AE: Pyrexia: 0 n
  Drug-related AE: Thrombocytopenia: 1 n
  Drug-related AE: Vomiting: 0 n
  Drug-related grade ⩾3 AE: Any grade ⩾3 AE: 1 n
  Drug-related grade ⩾3 AE: Dehydration: 0 n
  Drug-related grade ⩾3 AE: Diarrhea: 0 n
  Drug-related grade ⩾3 AE: Lymphopenia: 0 n
  Drug-related grade ⩾3 AE: Neutropenia: 0 n
  Drug-related grade ⩾3 AE: Thrombocytopenia: 0 n
  Drug-related grade ⩾3 AE: Renal failure: 0 n
  Drug-related AE: PN NEC: 1 n
Grade 1 or 2, all doses, n=30
  Drug-related peripheral neuropathy (PN), patients: 13%
All doses, Total (n=30)
  Drug-related grade ⩾3 AE: Renal failure: 2 (7) n (%)
  Drug-related AE: PN NEC: 4 (13) n (%)
Dose 1.4 mg/m^2 (n=4)
  Drug-related grade ⩾3 AE: Renal failure: 0 n
  Drug-related AE: PN NEC: 0 n
